The source of these data is article PMC4304654 (Bioorganic & medicinal chemistry, 2012).

Data set [1] is described as follows: Aqueous solubility in the sodium acetate buffer of the fibrillization assay. The data set is classed as physicochemical.
Data set [2] concerns the target T1, K18 tau fragment (amino acids 244–369) bearing the P301L mutation (K18PL) (Homo sapiens, UniProt P10636, P618L). Description: Heparin-induced K18PL tau fibrillization, thioflavin-T. The data set is classed as biochemical. The method in brief: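 Heparin-induced fibrillization of the P301L K18 tau fragment (residues 244–369) in sodium acetate buffer, with test compound at a range of concentrations, each in triplicate. Read-out is thioflavin-T fluorescence of cross-beta fibrils. IC50 comes from a sigmoidal fit of the concentration-response, from one curve fit or the mean of 2 or more separate analyses. Maximal % inhibition is also reported.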

Data set [3] is described as follows: Brain and plasma levels 1 h after i.p. administration of 5 mg/kg. The data set is classed as in vivo, B6C3F1 mice. Conditions: mice. The method in brief: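 Mice got a single i.p. 5 mg/kg dose of test compound and were sacrificed 1 h later. Perfused brain hemispheres were sonicated in 10 mM ammonium acetate, pH 5.7 (50% w/v). Plasma came from EDTA-treated blood spun 10 min at 4500g, 4 °C. Samples were acetonitrile-precipitated and spun at 15000g. Supernatants went to LC-MS/MS (MRM, C18, 35 °C) and were quantified against matrix-matched linear standard curves.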

Data set [4] can be described thus: Unbound fraction in plasma by rapid equilibrium dialysis. The data set is classed as in vitro ADME. The following applies: mouse, pH 7.4. In general terms: In equilibrium dialysis free small molecules cross a membrane that holds back macromolecules.
The conditions of data set [5]: sodium acetate fibrillization assay buffer; previously reported data ref 7; cited from earlier work.
In data set [6] the target is T1, K18 tau fragment (amino acids 244–369) bearing the P301L mutation (K18PL). Conditions: 50 μM compound concentration; previously reported data ref 7; cited from earlier work.
A short description of data set [7]: Full PK evaluation and oral bioavailability of 43. The data set is classed as in vivo, B6C3F1 mice. Conditions: mice, 5 mg/kg i.p., 0.5–16 h post-dosing.
For data set [8], the system named is mice. Conditions: mouse, in vivo, 100 mg/kg.
The subject of data set [9] is mice. Conditions: mouse, in vivo, 50 mg/kg/day.
A further data set is described as follows: in vivo. The following applies: female, mouse, 50 mg/kg/day, Calculated free compound level in brain, mice, 3 days of dosing via drinking water at 50 mg/kg/day.
Setting [10] is: mice, 3 days of dosing via drinking water at 50 mg/kg/day.

Structures are written as SMILES. ≈ marks a conversion by molar mass, not a printed value. Where only a bound is given, the exact number is not on record here.

What is called solubility is the concentration that dissolves in the medium under given conditions. Low values mean little dissolved substance, high ones much dissolved substance. As usually defined, the fraction unbound is free concentration divided by total concentration.

T1 sequence (P10636 561-686 P618L): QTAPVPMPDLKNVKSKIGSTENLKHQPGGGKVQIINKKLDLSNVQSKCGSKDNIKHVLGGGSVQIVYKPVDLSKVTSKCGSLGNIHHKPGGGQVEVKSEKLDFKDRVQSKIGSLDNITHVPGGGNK

On to `CCOC(=O)c1nn(-c2ccc(Cl)cc2)c(=O)c2c(N)sc(Cl)c12` [Compound 67, Ethyl 5-amino-7-chloro-3-(4-chlorophenyl)-4-oxo-3,4-dihydrothieno[3,4-d]pyridazine-1-carboxylate], for which the concentration in solution in [1] (solubility) came to 32 µM (≈ 12.3 µg/mL). Moreover, the “Inhibition in the K18PL fibrillization assay” value (from here on “Inhibition”) in [2] was “near full inhibition”.

In turn, `CC(C)NC(=O)c1nn(-c2ccc(F)cc2)c(=O)c2c(N)scc12` [Compound 42, 5-Amino-3-(4-fluorophenyl)-N-isopropyl-4-oxo-3,4-dihydrothieno[3,4-d]pyridazine-1-carboxamide] had a solubility in data set [1] greater than 200 µM. In data set [3] (1 h after 5 mg/kg i.p.), the “B/P (total), brain-to-plasma ratio” value is “unity”. This compound gave a fraction unbound at 5 h, 1 μM in [4] of 0.057 ± 0.005.

In turn, `CCOC(=O)c1nn(-c2ccc(Cl)cc2)c(=O)c2c(N)sc(Br)c12` [Compound 68, Ethyl 5-amino-7-bromo-3-(4-chlorophenyl)-4-oxo-3,4-dihydrothieno[3,4-d]pyridazine-1-carboxylate] yielded a solubility in data set [1] of 12.8 µM (≈ 5.49 µg/mL). Besides, in data set [2], the “Inhibition” value is “near full inhibition”.

`CC(C)NC(=O)c1nn(-c2ccc(Cl)cc2)c(=O)c2c1CSC2=O` [Compound 72, 3-(4-Chlorophenyl)-N-isopropyl-4,5-dioxo-3,4,5,7-tetrahydrothieno[3,4-d]pyridazine-1-carboxamide]: the “Inhibition” value in data set [2] is listed as “near full inhibition”. The “Brain penetration” value in data set [3] (1 h after 5 mg/kg i.p.) is listed as “not brain-penetrant”.

In data set [1], `Cc1n[nH]c(=O)c2c(N)scc12` [Compound 55, 7-Amino-4-methylthieno[3,4-d]pyridazin-1(2H)-one] returned a solubility greater than 200 µM. In addition, in data set [2], the “Inhibition” value is reported as “near full inhibition”. For the same compound, the “Plasma levels 1 h after dosing” value in data set [3] (5 mg/kg i.p.) is recorded as “low plasma levels”. In data set [3] (1 h after 5 mg/kg i.p.), the Brain level result is given as “BLD ^d” and the Plasma level result is listed as “BLD ^d”.

`Cc1nn(C)c(=O)c2c(N)scc12` [Compound 56, 7-Amino-2,4-dimethylthieno[3,4-d]pyridazin-1(2H)-one] had a solubility in data set [1] greater than 200 µM. Moreover, the “Inhibition” value in data set [2] is recorded as “near full inhibition”. Moreover, in [3] (1 h after 5 mg/kg i.p.), the Brain level entry was “BLD ^d”.

Consider `Nc1scc2c(C(=O)O)nn(-c3ccc(Cl)cc3)c(=O)c12` [Compound 37, 5-Amino-3-(4-chlorophenyl)-4-oxo-3,4-dihydrothieno[3,4-d]pyridazine-1-carboxylic acid], for which the “Solubility in assay buffer, upper solubility limit” value in data set [5] is greater than 200 µM. Further, the “K18PL centrifugation assay % Soluble” value in [6] is 74%.

Consider `Nc1scc2c(C(=O)NC3CC3)nn(-c3ccc(C(F)(F)F)cc3)c(=O)c12` [Compound 47, 5-Amino-N-cyclopropyl-4-oxo-3-(4-(trifluoromethyl)-phenyl)-3,4-dihydrothieno[3,4-d]pyridazine-1-carboxamide], for which the solubility in data set [1] stood at 80 µM (≈ 31.6 µg/mL).

As for `Nc1scc2c(C(=O)O)nn(-c3ccc(O)cc3)c(=O)c12` [Compound 40, 5-Amino-3-(4-hydroxyphenyl)-4-oxo-3,4-dihydrothieno[3,4-d]pyridazine-1-carboxylic acid], the solubility in data set [1] was greater than 200 µM.

Compound `Nc1scc2c(-c3ccccc3)nn(CC(F)(F)F)c(=O)c12` [Compound 64, 7-Amino-4-phenyl-2-(2,2,2-trifluoroethyl)thieno[3,4-d]pyridazin-1(2H)-one] gave a solubility in data set [1] greater than 200 µM.

In data set [1], `CC(C)NC(=O)c1nn(-c2ccc(O)cc2)c(=O)c2c(N)scc12` [Compound 49, 5-Amino-3-(4-hydroxyphenyl)-N-isopropyl-4-oxo-3,4-dihydrothieno[3,4-d]pyridazine-1-carboxamide] came in with a solubility greater than 200 µM.

In data set [1], `Nc1scc2c(C(=O)NC3CC3)nn(-c3ccc(F)cc3)c(=O)c12` [Compound 43, 5-Amino-N-cyclopropyl-3-(4-fluorophenyl)-4-oxo-3,4-dihydrothieno[3,4-d]pyridazine-1-carboxamide] had a solubility greater than 200 µM. Further, in data set [7], the “Brain exposure” value was “good brain exposure”. Moreover, in the data set on mice [8], the “Signs of toxicity after a single oral administration” value is “only mild and transient lethargy”. Also, in the data set with mice [9], the “Adverse events” value is “no visible adverse events”, the “Amount of water consumed” value was “normal” and the Blood cell counts entry is “no alterations in any blood cell counts”. Besides, the “Tolerability” value in the data set on mice [9] (po) is “well-tolerated with no notable side-effects”. For the same compound, under setting [10], the “Calculated free compound level in brain” value is reported as 6 nM and the Total brain levels is recorded as ~ 140 nM. The “Plasma and brain levels after 30 days versus 3 days in drinking water” value (mouse, in vivo, 50 mg/kg/day) was “comparable”. In “in vivo”, the concentration at 3 days is 6 ± 0.4 nM.

`CCOC(=O)c1nn(-c2ccc(Cl)cc2)c(=O)c2c1C(O)NC2=O` (centres unmarked) [Compound 69, Ethyl 2-(4-chlorophenyl)-5-hydroxy-1,7-dioxo-2,5,6,7-tetrahydro-1H-pyrrolo[3,4-d]pyridazine-4-carboxylate]: in data set [1], the solubility is greater than 200 µM.

Regarding `Cc1nn(-c2cccnc2)c(=O)c2c(N)scc12` [Compound 61, 7-Amino-4-methyl-2-(pyridin-3-yl)thieno[3,4-d]pyridazin-1(2H)-one], in data set [1], the solubility was greater than 200 µM.

Consider `Cc1nn(Cc2ccccc2)c(=O)c2c(N)scc12` [Compound 62, 7-Amino-2-benzyl-4-methylthieno[3,4-d]pyridazin-1(2H)-one], for which the solubility in [1] stood at 80 µM (≈ 21.7 µg/mL). Besides, in data set [4], the fraction unbound at 5 h, 1 μM stood at 0.04 ± 0.01.

The compound `Nc1scc2c(C(=O)O)nn(-c3cccc(Cl)c3)c(=O)c12` [Compound 36, 5-Amino-3-(3-chlorophenyl)-4-oxo-3,4-dihydrothieno[3,4-d]pyridazine-1-carboxylic acid] came in with a solubility in data set [1] of 32 µM (≈ 10.3 µg/mL).

For `Nc1scc2c(C(=O)NCC(F)(F)F)nn(-c3ccc(F)cc3)c(=O)c12` [Compound 44, 5-Amino-3-(4-fluorophenyl)-4-oxo-N-(2,2,2-trifluoroethyl)-3,4-dihydrothieno[3,4-d]pyridazine-1-carboxamide], the solubility in [1] is greater than 200 µM. Moreover, the “B/P (total), brain-to-plasma ratio” value in data set [3] (1 h after 5 mg/kg i.p.) is listed as “unity”. The compound also gave a fraction unbound at 5 h, 1 μM in data set [4] of 0.022 ± 0.002.

As to `Nc1scc2c(C(=O)O)nn(-c3ccccc3Cl)c(=O)c12` [Compound 35, 5-Amino-3-(2-chlorophenyl)-4-oxo-3,4-dihydrothieno[3,4-d]pyridazine-1-carboxylic acid], the solubility in [1] was greater than 200 µM.

In [1], `CCOC(=O)c1nn(-c2ccccc2Cl)c(=O)c2c(N)scc12` [Compound 27, Ethyl 5-amino-3-(2-chlorophenyl)-4-oxo-3,4-dihydrothieno-[3,4-d]pyridazine-1-carboxylate] came in with a solubility of 12.8 µM (≈ 4.48 µg/mL). This lies in the double-digit micromolar range.

In [1], `CC(C)NC(=O)c1nn(-c2ccc(OC(F)(F)F)cc2)c(=O)c2c(N)scc12` [Compound 48, 5-Amino-N-isopropyl-4-oxo-3-(4-(trifluoromethoxy)-phenyl)-3,4-dihydrothieno[3,4-d]pyridazine-1-carboxamide] displayed a solubility of 80 µM (≈ 33 µg/mL).

`CCOC(=O)c1nn(-c2ccc(C(C)C)cc2)c(=O)c2c(N)scc12` [Compound 33, Ethyl 5-amino-3-(4-isopropylphenyl)-4-oxo-3,4-dihydrothieno[3,4-d]pyridazine-1-carboxylate] showed a solubility in data set [1] of 32 µM (≈ 11.4 µg/mL).

For the compound `CCOC(=O)c1nn(-c2ccc(Cl)cc2)c(=O)c2c(N)scc12` [Compound 29, Ethyl 5-amino-3-(4-chlorophenyl)-4-oxo-3,4-dihydrothieno-[3,4-d]pyridazine-1-carboxylate], in [5], the “Solubility in assay buffer, upper solubility limit” value is 13 µM (≈ 4.55 µg/mL). Besides, the “K18PL centrifugation assay % Soluble” value in data set [6] is on record as 47%.

`O=C(O)c1nn(-c2ccc(F)cc2)c(=O)c2c1CSC2=O` [Compound 70, 3-(4-Fluorophenyl)-4,5-dioxo-3,4,5,7-tetrahydrothieno[3,4-d]pyridazine-1-carboxylic acid]: the solubility in [1] was greater than 200 µM. In data set [2], the “Inhibition” value is “near full inhibition”.

As to `CC(C)NC(=O)c1nn(-c2cccc(Cl)c2)c(=O)c2c(N)scc12` [Compound 46, 5-Amino-3-(3-chlorophenyl)-N-isopropyl-4-oxo-3,4-dihydrothieno[3,4-d]pyridazine-1-carboxamide], in data set [1], the solubility came to 32 µM (≈ 11.6 µg/mL).

`CCOC(=O)c1nn(-c2ccc(Cl)cc2)c(=O)c2c(NC)scc12` [Compound 66, Ethyl 3-(4-chlorophenyl)-5-(methylamino)-4-oxo-3,4-dihydrothieno[3,4-d]pyridazine-1-carboxylate] yielded a solubility in data set [1] of 80 µM (≈ 29.1 µg/mL).

For the compound `CCOC(=O)c1nn(-c2ccc(F)cc2)c(=O)c2c(N)scc12` [Compound 26, Ethyl 5-amino-3-(4-fluorophenyl)-4-oxo-3,4-dihydrothieno[3,4-d]pyridazine-1-carboxylate], in [1], the solubility was greater than 200 µM.
